Measured values reported in ChEMBL document CHEMBL4715684, “Computer-aided discovery of phenylpyrazole based amides as potent S6K1 inhibitors” (RSC Med Chem, 2020).

Experiments:
[1] = target: Ribosomal protein S6 kinase beta-1 (Homo sapiens, UniProt P23443); assay: Inhibition of human S6K1 using KKRNRTLTK peptide substrate by radiometric assay
[2] = Metabolic stability in human liver microsomes assessed as half life; format: ADME, Microsome
Procedure, shortened: (§1)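 Half-life in human or rat liver microsomes, reported as the mean of three experiments with errors within 30% of the mean.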

CYP1A2 = target: T1, CYP1A2 (Homo sapiens, UniProt P05177); assay: Inhibition of human CYP1A2 using phenacetin as substrate at 10 uM by cocktail inhibition assay; format: ADME; conditions: probe phenacetin
T1 sequence (P05177 whole entry): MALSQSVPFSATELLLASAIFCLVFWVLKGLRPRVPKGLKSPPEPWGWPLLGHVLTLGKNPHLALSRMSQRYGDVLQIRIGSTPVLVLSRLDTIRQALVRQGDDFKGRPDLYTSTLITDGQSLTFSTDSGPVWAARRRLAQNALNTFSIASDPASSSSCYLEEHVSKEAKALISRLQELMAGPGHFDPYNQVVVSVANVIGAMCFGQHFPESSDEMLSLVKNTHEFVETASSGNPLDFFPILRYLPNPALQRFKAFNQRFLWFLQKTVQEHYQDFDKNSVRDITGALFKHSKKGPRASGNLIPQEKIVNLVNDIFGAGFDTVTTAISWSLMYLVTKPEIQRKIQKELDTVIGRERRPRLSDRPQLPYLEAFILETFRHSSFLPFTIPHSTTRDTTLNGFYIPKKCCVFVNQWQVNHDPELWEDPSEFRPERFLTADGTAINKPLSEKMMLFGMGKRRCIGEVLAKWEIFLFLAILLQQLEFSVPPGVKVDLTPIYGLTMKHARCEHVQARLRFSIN
Procedure, shortened: (§2)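 Cocktail P450 assay measuring marker metabolism with and without 10 µM test compound: CYP1A2 phenacetin […] to acetaminophen, CYP2C9 tolbutamide to hydroxytolbutamide, CYP2D6 bufuralol to […], CYP3A4 midazolam to 1'-hydroxymidazolam. Each substrate was at about its Km. Isoform-specific inhibitors were run as system controls. Values are means of three experiments, with errors within 30% of the mean.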

[3] = Oral bioavailability in Sprague-Dawley rat at 2 mg/kg measured upto 8 hrs by LC/MS/MS analysis; format: ADME, organism-based; conditions: in vivo
Procedure, shortened: (§3)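 Sprague Dawley rats were dosed with compound in a generic formulation at 1 mg mL-1, either 1 mg kg-1 iv into the femoral vein or 2 mg kg-1 by oral gavage. Blood was drawn at 5, 15, 30 min and 1, 2, 4, 6, 8 h into EDTA, and plasma was obtained by centrifugation. Plasma was precipitated with acetonitrile containing internal standard, then analysed by C18 LC-MS/MS (positive MRM) against internal-standard peak areas. Data were fitted with an IV bolus model.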

[4] = Metabolic stability in rat liver microsomes assessed as half life; format: ADME, Microsome; procedure, shortened: as §1
[5] = Clearance in Sprague-Dawley rat at 1 mg/kg, iv measured upto 8 hrs by LC/MS/MS analysis; format: ADME, organism-based; conditions: in vivo; procedure, shortened: as §3
[6] = Cmax in Sprague-Dawley rat at 2 mg/kg, po measured upto 8 hrs by LC/MS/MS analysis; format: ADME, organism-based; parameters: route oral, dose 2 mg/kg, time <=8; conditions: in vivo; procedure, shortened: as §3
CYP3A4 = CYP3A4 (Homo sapiens, UniProt P08684); assay: Inhibition of human CYP3A4 using midazolam as substrate at 10 uM by cocktail inhibition assay; format: ADME; conditions: probe midazolam; procedure, shortened: as §2
[7] = Half life in Sprague-Dawley rat at 1 mg/kg, iv measured upto 8 hrs by LC/MS/MS analysis; format: ADME, organism-based; conditions: in vivo; procedure, shortened: as §3
CYP2C9 = CYP2C9 (Homo sapiens, UniProt P11712); assay: Inhibition of human CYP2C9 using tolubutamide as substrate at 10 uM by cocktail inhibition assay; format: ADME; conditions: probe tolubutamide; procedure, shortened: as §2
[8] = Volume of distribution in Sprague-Dawley rat at 1 mg/kg, iv measured upto 8 hrs by LC/MS/MS analysis; format: ADME, organism-based; conditions: in vivo; procedure, shortened: as §3
[9] = AUC in Sprague-Dawley rat at 1 mg/kg, iv measured upto 8 hrs by LC/MS/MS analysis; format: ADME, organism-based; parameters: route intravenous, dose 1 mg/kg, time <=8; conditions: in vivo; procedure, shortened: as §3
CYP2D6 = CYP2D6 (Homo sapiens, UniProt P10635); assay: Inhibition of human CYP2D6 using bufuralol as substrate at 10 uM by cocktail inhibition assay; format: ADME; conditions: probe bufuralol; procedure, shortened: as §2
CYP2D6, sequence (P10635 whole entry): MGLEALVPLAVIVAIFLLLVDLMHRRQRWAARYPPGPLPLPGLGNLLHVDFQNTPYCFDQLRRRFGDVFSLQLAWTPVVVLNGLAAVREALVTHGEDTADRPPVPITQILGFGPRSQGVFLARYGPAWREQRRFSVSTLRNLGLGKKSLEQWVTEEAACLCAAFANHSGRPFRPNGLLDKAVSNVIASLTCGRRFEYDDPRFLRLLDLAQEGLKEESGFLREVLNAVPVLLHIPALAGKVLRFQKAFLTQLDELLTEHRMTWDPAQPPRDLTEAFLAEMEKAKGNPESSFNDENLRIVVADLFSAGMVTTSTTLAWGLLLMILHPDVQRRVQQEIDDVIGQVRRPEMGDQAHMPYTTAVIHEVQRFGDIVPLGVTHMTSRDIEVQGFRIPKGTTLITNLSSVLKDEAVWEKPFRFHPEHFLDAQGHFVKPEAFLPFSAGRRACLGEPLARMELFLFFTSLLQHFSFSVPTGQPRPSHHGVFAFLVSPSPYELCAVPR

Ribosomal protein S6 kinase beta-1, sequence (P23443 whole entry): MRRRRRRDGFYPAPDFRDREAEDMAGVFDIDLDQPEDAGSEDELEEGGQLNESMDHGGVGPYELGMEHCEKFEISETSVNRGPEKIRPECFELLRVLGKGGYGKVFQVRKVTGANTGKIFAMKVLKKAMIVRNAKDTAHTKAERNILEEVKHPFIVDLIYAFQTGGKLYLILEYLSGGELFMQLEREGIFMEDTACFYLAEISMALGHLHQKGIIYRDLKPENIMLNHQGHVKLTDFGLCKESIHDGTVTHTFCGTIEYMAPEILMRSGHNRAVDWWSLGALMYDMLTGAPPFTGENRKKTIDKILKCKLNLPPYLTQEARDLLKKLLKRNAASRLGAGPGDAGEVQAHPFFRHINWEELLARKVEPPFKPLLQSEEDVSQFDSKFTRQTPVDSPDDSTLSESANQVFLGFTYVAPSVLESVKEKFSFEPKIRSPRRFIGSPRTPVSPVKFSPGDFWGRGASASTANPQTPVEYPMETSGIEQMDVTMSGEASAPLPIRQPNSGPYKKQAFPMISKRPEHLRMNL
CYP2C9, sequence (P11712 whole entry): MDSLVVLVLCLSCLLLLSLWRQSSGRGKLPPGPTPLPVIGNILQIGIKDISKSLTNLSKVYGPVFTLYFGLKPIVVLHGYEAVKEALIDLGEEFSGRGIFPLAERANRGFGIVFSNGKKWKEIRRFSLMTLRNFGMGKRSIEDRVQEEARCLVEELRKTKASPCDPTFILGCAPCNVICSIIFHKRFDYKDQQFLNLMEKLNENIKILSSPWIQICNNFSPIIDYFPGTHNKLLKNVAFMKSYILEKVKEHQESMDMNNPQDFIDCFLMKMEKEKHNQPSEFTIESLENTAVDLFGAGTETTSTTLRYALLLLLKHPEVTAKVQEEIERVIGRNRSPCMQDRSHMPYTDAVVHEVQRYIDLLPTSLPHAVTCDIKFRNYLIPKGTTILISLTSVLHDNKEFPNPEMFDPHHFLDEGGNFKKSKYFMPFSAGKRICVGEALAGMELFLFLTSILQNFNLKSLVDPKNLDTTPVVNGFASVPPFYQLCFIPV
CYP3A4, sequence (P08684 whole entry): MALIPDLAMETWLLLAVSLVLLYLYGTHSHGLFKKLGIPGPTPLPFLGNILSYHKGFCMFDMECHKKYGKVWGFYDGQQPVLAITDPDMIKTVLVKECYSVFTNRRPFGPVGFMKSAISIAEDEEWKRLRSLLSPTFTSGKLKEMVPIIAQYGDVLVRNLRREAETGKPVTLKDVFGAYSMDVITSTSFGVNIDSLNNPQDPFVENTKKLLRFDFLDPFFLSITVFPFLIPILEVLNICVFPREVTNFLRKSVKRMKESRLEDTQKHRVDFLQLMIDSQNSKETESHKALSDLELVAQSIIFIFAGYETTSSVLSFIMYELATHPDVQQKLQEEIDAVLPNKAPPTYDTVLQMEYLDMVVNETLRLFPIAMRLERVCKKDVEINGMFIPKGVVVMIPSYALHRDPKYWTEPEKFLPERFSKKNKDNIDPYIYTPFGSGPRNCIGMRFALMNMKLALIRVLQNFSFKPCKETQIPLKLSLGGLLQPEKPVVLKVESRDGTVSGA

Row | IC50 [1] | half-life [2] | inhibition at 10 µM (CYP1A2) | bioavailability [3] | half-life [4] | clearance [5] | Cmax [6] | inhibition at 10 µM (CYP3A4) | half-life [7] | inhibition at 10 µM (CYP2C9) | Vd [8] | AUC at 8 h [9] | inhibition at 10 µM (CYP2D6) | SMILES
1 | 179 nM | – | – | – | – | – | – | – | – | – | – | – | – | O=C(Nc1ccc(-c2cn[nH]c2)cc1F)C1COc2ccccc2O1 (stereo not drawn)
2 | 56.7 nM | 23 min | 42% | 25% | 17 min | 28 mL/min/kg | 670 nM | 38% | 28.2 min | 63% | 0.7 L/kg | 1.6 µM·h | 40% | COc1ccc2c(c1)CC(C(=O)Nc1cc(F)c(-c3cn[nH]c3)c(F)c1)CO2 (stereo not drawn)
3 | – | – | – | 23% | – | – | 600 nM | – | – | – | 0.8 L/kg | 1.5 µM·h | – | O=C(Nc1cc(F)c(-c2cn[nH]c2)c(F)c1)C1COc2ccccc2C1 (stereo not drawn)
